Data as given in ChEMBL document CHEMBL4411310, “Identification of a novel DGKα inhibitor for XLP-1 therapy by virtual screening” (Eur J Med Chem, 2019).
Active and inactive are the calls of the source. No cut-off for these calls is given here.

Tests used:
[1] = target: T1, Diacylglycerol kinase alpha (Homo sapiens, UniProt P23743); test: Inhibition of OST-tagged DGKalpha (unknown origin) expressed in MDCK cell homogenates assessed as residual activity at 100 uM using DAG as substrate measured after 5 mins in presence of [gamma-32P]ATP by TLC analysis relative to control; type: cell-free
[2] = target: T1, Diacylglycerol kinase alpha; test: Inhibition of OST-tagged DGKalpha (unknown origin) expressed in MDCK cell homogenates using DAG as substrate measured after 5 mins in presence of [gamma-32P]ATP by TLC analysis; type: cell-free
Procedure, shortened: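 Doxycycline-induced (1 μg/ml, 2 days) MDCK cells expressing OST-DGKα, homogenized in Hepes pH 8 buffer with EDTA, EGTA, vanadate and protease inhibitors. Initial velocity measured 5 min at 27 °C with saturating 1,2-dioleoyl-sn-glycerol and γ32P-ATP plus 25 μM unlabelled ATP and MgCl2. Stopped with HCl, lipids extracted, separated by TLC, radioactive phosphatidic acid quantified by imager. IC50 from 0.1–100 μM, ≥3 experiments, normalized fit.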

[3] = target: Diacylglycerol kinase zeta (Homo sapiens) (UniProt Q13574); test: Inhibition of DGKzeta (unknown origin) expressed in human 293T cells at 100 uM using DAG as substrate measured after 5 mins in presence of [gamma-32P]ATP by TLC analysis
Procedure, shortened: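 293T cells transiently transfected with the DGKζ plasmid or empty vector; homogenates collected 48 h later. Compound at 100 μM. Reaction run 5 min at 27 °C with saturating 1,2-dioleoyl-sn-glycerol, γ32P-ATP plus 25 μM unlabelled ATP, and MgCl2, at pH 8. Stopped with HCl, lipids extracted and separated by TLC, read by phosphorimaging. At least three experiments in triplicate.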

[4] = test system: Serotonin (5-HT) receptor; test: Antagonist activity at serotonin receptor in human PBMC assessed as inhibition of PMA-stimulated superoxide anion generation at 10 uM preincubated for 1 hr followed by PMA-stimulation and measured after 30 mins by spectrophotometric method; details: 0.5 h
[5] = test system: Jurkat; test: Cytotoxicity against human Jurkat cells assessed as reduction in cell viability at 1 uM after 24 hrs by trypan blue exclusion assay; type: cell-based
Procedure, shortened: (§1)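 SAP-shRNA or control-shRNA Jurkat cells, 0.5 × 10^5 cells/well in triplicate, in wells left uncoated or precoated for 24 h at 4 °C with anti-CD3 OKT3 (50 μg/ml) or PHA-P (50 μg/ml). Inhibitor at 1 μM or DMSO control for 24 h. Live cells counted by trypan blue exclusion; % cell loss versus untreated controls. At least three experiments.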

[6] = target: T1, Diacylglycerol kinase alpha; test: Inhibition of DGKalpha in OKT3-induced human Jurkat cells harboring SAP ShRNA assessed as restoration of restimulation-induced cell death at 1 uM measured after 24 hrs by trypan blue exclusion method; type: cell-based; procedure, shortened: as §1
[7] = target: T1, Diacylglycerol kinase alpha; test: Inhibition of DGKalpha in PHA-induced human Jurkat cells harboring SAP ShRNA assessed as restoration of restimulation-induced cell death at 1 uM measured after 24 hrs by trypan blue exclusion method; type: cell-based; procedure, shortened: as §1
[8] = target: T-cell receptor (Homo sapiens) (UniProt P04437+P01848+P04435+P03979); test: Effect on TCR signaling in OKT3-induced human T-cells harboring SiRNA assessed as restoration of restimulation-induced cell death at 1 to 10 uM preincubated for 30 mins followed by OKT3 stimulation and measured 24 hrs post dose by propidium iodide staining based flow cytometry
Procedure, shortened: (§2)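 PBL from healthy donors, activated with anti-CD3/CD28 and then kept in IL-2. siRNA (SAP or control, 200 pmol) delivered by nucleofection, then 4 days in IL-2. 10^5 cells/well in triplicate; inhibitor (1, 5, 10 μM) added 30 min before OKT3 restimulation (1–500 ng/ml) for 24 h. PI staining, fixed 30 s flow acquisition; % cell loss.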

[9] = test system: T-cell; test: Cytotoxicity against human T cells assessed as cell death at 1 to 10 uM measured after 24 hrs propidium iodide staining based flow cytometry; procedure, shortened: as §2
[10] = target: T1, Diacylglycerol kinase alpha; test: Inhibition of DGKalpha in OKT3-induced human T cells harboring SAP SiRNA assessed as restoration of restimulation-induced cell death at 1 to 10 uM preincubated for 30 mins followed by OKT3 stimulation and measured 24 hrs post dose by propidium iodide staining based flow cytometry; procedure, shortened: as §2
[11] = target: T1, Diacylglycerol kinase alpha; test: Inhibition of DGKalpha in OKT3-induced human T cells harboring SAP siRNA assessed as restoration of TCR-induced NR4A1 upregulation at 10 uM after 4 hrs by RT-PCR analysis; type: cell-based
Procedure, shortened: (§3)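 Activated PBL transfected with SAP or control siRNA, 4 days in culture. Restimulated with OKT3 (10 μg/ml), with or without inhibitor at 10 μM. After 4 h, NR4A1 and NR4A3 measured by TaqMan qPCR normalised to GUSB. At least four independent experiments.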

[12] = target: T1, Diacylglycerol kinase alpha; test: Inhibition of DGKalpha in OKT3-induced human T cells harboring SAP siRNA assessed as restoration of TCR-induced NR4A3 upregulation at 10 uM after 4 hrs by RT-PCR analysis; type: cell-based; procedure, shortened: as §3
[13] = target: T1, Diacylglycerol kinase alpha; test: Inhibition of DGKalpha expressed in 293T cell homogenates at 100 uM using DAG as substrate measured after 5 mins in presence of [gamma-32P]ATP by TLC analysis relative to control
[14] = target: Diacylglycerol kinase alpha (Sus scrofa, UniProt P20192); test: Inhibition of pig FLAG3-tagged DGKalpha expressed in African green monkey COS7 cells using 1,2-dioleoyl-sn-glycerol as substrate measured after 30 mins by ADP-Glo luminescence assay
[15] = target: T1, Diacylglycerol kinase alpha; test: Inhibition of DGKalpha in human erythrocytes using OAG as substrate preincubated for 1 min followed by OAG addition and measured after 8 mins in presence of [gamma-32P]ATP; type: cell-based
[16] = Solubility of the compound in DMSO; type: physicochemical
[17] = target: T1, Diacylglycerol kinase alpha; test: Inhibition of DGKalpha in OKT3-induced human T cells harboring SAP SiRNA assessed as restoration of restimulation-induced cell death at >=5 uM preincubated for 30 mins followed by OKT3 stimulation and measured 24 hrs post dose by propidium iodide staining based flow cytometry; procedure, shortened: as §2
[18] = target: T2, 5-hydroxytryptamine receptor 2C (Homo sapiens, UniProt P28335); test: Binding affinity to 5HT2C receptor (unknown origin)
T2 sequence (P28335 whole entry): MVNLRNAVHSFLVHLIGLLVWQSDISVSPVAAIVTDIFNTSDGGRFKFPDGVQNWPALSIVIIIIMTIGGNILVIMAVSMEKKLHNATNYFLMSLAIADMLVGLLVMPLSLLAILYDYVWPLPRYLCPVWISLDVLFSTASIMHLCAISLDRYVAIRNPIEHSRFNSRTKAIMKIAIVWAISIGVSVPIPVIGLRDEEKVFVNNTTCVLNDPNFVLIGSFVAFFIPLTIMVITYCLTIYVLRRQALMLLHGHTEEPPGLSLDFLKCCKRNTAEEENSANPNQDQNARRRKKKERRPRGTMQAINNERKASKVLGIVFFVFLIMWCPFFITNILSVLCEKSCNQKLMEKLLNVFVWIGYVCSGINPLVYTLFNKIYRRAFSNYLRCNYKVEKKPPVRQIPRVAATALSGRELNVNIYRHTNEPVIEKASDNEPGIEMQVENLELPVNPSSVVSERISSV

[19] = target: Diacylglycerol kinase alpha (Rattus norvegicus, UniProt P51556); test: Inhibition of rat FLAG-tagged DGKalpha expressed in HEK293T cells using DAG as substrate measured after 15 mins in presence of [gamma-32P]ATP by scintillation counting method
Chain of Diacylglycerol kinase alpha (Rattus norvegicus, UniProt P51556) (P51556 whole entry): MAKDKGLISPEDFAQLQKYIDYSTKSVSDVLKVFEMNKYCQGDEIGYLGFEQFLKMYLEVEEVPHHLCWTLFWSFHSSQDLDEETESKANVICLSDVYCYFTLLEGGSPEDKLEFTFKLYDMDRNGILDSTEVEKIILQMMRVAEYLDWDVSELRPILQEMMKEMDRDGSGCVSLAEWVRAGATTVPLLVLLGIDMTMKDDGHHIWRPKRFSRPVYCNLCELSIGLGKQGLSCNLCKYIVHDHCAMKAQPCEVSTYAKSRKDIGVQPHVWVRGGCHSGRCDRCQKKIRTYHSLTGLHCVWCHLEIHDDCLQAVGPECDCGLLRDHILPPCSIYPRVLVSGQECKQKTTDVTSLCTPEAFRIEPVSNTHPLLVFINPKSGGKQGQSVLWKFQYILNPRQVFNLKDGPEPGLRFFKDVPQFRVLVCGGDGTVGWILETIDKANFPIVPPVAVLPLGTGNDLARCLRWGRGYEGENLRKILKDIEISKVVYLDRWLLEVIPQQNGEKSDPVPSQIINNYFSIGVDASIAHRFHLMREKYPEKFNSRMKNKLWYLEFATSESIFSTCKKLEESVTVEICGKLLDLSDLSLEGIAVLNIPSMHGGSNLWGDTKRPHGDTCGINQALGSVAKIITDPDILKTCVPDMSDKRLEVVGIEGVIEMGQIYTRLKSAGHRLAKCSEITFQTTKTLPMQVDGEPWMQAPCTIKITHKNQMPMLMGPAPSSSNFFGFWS

Chain of Diacylglycerol kinase zeta (Homo sapiens) (Q13574 whole entry): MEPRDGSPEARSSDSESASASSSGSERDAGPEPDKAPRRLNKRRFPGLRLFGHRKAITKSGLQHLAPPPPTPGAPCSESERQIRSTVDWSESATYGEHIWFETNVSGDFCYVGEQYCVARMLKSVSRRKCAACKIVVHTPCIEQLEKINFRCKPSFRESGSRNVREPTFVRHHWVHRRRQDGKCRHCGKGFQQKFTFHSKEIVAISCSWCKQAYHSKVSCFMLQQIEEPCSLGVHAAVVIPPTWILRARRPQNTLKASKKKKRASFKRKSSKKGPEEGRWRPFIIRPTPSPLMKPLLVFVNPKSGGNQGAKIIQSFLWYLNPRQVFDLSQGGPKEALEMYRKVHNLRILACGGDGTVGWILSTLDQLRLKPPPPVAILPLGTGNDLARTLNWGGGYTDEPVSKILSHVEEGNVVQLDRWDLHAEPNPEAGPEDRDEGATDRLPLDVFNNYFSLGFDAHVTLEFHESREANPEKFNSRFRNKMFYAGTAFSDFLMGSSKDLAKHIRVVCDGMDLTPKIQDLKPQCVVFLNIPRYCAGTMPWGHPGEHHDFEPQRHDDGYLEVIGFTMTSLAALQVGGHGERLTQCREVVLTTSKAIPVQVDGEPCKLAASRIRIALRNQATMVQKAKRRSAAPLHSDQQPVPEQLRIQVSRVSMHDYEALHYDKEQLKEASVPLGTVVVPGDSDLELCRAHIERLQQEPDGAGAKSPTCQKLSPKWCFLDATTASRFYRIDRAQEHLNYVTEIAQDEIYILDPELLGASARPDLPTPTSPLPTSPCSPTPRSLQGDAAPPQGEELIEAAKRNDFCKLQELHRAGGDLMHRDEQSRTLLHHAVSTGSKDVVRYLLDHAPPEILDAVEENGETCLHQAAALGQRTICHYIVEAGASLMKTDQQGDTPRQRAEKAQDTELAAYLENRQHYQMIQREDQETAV
Chain of Diacylglycerol kinase alpha (Sus scrofa, UniProt P20192) (P20192 whole entry): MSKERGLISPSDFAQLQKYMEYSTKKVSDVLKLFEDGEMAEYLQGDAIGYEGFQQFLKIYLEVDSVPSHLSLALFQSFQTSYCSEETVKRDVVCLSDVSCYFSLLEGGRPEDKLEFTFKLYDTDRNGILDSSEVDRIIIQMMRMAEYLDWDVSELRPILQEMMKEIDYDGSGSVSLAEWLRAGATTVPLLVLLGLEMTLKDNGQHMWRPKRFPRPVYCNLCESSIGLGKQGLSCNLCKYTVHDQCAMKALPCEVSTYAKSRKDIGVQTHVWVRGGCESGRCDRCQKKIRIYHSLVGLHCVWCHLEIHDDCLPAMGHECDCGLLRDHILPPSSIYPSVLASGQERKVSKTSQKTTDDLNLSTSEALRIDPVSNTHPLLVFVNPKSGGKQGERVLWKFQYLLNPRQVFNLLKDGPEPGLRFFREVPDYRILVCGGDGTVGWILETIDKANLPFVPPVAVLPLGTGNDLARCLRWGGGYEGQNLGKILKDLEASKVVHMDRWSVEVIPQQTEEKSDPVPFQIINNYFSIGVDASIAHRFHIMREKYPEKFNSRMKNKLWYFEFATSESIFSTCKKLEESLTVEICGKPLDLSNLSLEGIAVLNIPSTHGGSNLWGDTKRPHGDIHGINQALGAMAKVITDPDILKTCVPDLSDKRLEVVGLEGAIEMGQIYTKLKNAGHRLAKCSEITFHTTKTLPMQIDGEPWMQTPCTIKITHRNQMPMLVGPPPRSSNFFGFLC
T1 sequence (P23743 whole entry): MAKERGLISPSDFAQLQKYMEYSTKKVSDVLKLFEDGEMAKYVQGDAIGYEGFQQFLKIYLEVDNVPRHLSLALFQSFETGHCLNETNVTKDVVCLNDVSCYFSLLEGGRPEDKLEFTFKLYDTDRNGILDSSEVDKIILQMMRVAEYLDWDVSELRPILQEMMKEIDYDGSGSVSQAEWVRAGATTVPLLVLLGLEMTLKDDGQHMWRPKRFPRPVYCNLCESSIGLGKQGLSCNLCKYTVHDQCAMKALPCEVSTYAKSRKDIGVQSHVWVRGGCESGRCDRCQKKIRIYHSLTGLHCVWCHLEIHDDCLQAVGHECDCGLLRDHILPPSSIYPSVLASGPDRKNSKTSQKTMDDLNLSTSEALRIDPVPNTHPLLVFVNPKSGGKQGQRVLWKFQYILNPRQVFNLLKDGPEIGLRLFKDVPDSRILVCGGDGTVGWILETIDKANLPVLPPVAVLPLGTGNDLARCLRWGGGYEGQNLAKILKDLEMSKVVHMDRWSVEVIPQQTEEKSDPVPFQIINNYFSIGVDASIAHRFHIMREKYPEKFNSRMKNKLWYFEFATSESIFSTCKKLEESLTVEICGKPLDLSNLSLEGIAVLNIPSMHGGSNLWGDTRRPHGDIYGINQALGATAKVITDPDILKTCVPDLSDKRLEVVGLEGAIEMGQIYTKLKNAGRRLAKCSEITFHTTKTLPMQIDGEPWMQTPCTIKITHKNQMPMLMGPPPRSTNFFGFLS

O=C1CC2(CCCC2)C(=O)N1CN1CCN(C(c2ccccc2)c2ccccc2)CC1
Activity [1]: 68%

Cc1ccc2c(C(=O)CN3CCN(C(=O)c4ccco4)CC3)c(C)[nH]c2c1
Activity [1]: 4% | IC50 [2]: 4.28 to 4.3 µM | inhibition [3]: inactive | inhibition (INH) [4]: Not Active | Activity [5]: Non-Toxic | inhibition [6]: Active | inhibition [7]: Active | Activity [8]: inactive | Activity [9]: Non-Toxic | inhibition [10]: Active | inhibition [11]: Active | inhibition [12]: Active | inhibition [13]: 93%

O=c1c2ccccc2[nH]c(=S)n1CCCN1CCN(c2cccc(Cl)c2)CC1
Activity [1]: 39%

O=c1c2ccccc2[nH]c(=S)n1CCN1CCC(=C(c2ccc(F)cc2)c2ccc(F)cc2)CC1 [DIACYLGLYCEROL KINASE INHIBITOR II]
Activity [1]: 28% | IC50 [2]: 10.6 µM | inhibition [3]: inactive | IC50 [14]: 18 µM | inhibition [13]: 81%

O=C1C(=O)N(C2CCCC2)C(=O)N1CN1CCC(Cc2ccccc2)CC1
Activity [1]: 50%

COc1ccccc1CCN1CCC(CN(C)C(=O)C2=CCCCC2)CC1
Activity [1]: 57%

C/C=C(\C)[C@@H](OC(C)=O)[C@@H](C)C1=CC(=O)C2=C(O[C@]3(C)CC[C@H]4O[C@@H](C(C)(C)O)CC[C@]4(C)[C@H]3[C@@H]2O)C1=O [STEMPHONE]
Ki [15]: 3.32 µM

CCCCCCCC(=O)OCCOC(=O)CCCCCCC [ETHYLENE GLYCOL DIOCTANOATE]
Ki [15]: 58 µM

O=C(c1ccc(F)cc1)C1CCN(CCn2c(=O)[nH]c3ccccc3c2=O)CC1 [KETANSERIN]
inhibition (INH) [4]: Active | Activity [5]: Non-Toxic | inhibition [6]: Active | inhibition [7]: Active | Activity [8]: inactive | Activity [9]: Non-Toxic | inhibition [10]: inactive

O=C(NCC(=O)N1CCN(C(c2ccccc2)c2ccccc2)CC1)c1ccco1
Activity [1]: 68%

Cc1nc2n(c(=O)c1CCN1CCC(c3noc4cc(F)ccc34)CC1)CCCC2 [RISPERIDONE]
solubility [16]: Insoluble

COc1ccccc1OCCCN1CCN(C(=O)c2ccc(=O)[nH]n2)CC1
Activity [1]: 67%

O=C(Cn1cnc2sccc2c1=O)N1CCN(C(c2ccccc2)c2ccccc2)CC1
Activity [1]: 75%

O=C1/C(=C\C=C\c2ccco2)SC(=S)N1NS(=O)(=O)c1ccccc1
inhibition (INH) [4]: Not Active | Activity [5]: Toxic | inhibition [6]: Active | inhibition [7]: Active | Activity [8]: Active | inhibition [17]: Active | IC50 [14]: 0.6 µM

CC[C@H](C)[C@@H](OC(C)=O)[C@@H](C)C1=CC(=O)C2=C(O[C@]3(C)CC[C@H]4O[C@@H](C(C)(C)O)CC[C@]4(C)[C@H]3[C@@H]2O)C1=O [COCHLIOQUINONE A]
Ki [15]: 2.26 µM

O=C(Cc1cn2ccsc2n1)N1CCN(C(c2ccccc2)c2ccccc2)CC1
Activity [1]: 64%

Cc1nc2sccn2c(=O)c1CCN1CCC(=C(c2ccc(F)cc2)c2ccc(F)cc2)CC1 [RITANSERIN]
Activity [1]: 17% | IC50 [2]: 16.7 µM | inhibition (INH) [4]: Active | Activity [5]: Non-Toxic | inhibition [6]: Active | inhibition [7]: Active | Activity [8]: inactive | Activity [9]: Non-Toxic | inhibition [10]: Active | inhibition [11]: Active | Ki [18]: 0.00071 µM

O=C(CN1CCN(Cc2ccccc2)CC1)c1c[nH]c2ccccc12
Activity [1]: 72%

O=c1c2ccccc2[nH]c(=S)n1CCN1CCN(Cc2ccccc2)CC1
Activity [1]: 49%

Cc1nc2sccn2c(=O)c1CCN1CCC(=C(c2ccccc2)c2ccc(F)cc2)CC1
Activity [1]: 27% | IC50 [2]: 19.7 to 19.8 µM | inhibition [3]: inactive | IC50 [14]: 25 µM | IC50 [15]: 3.8 µM | IC50 [19]: 20 µM | inhibition [13]: 68%

COc1ccccc1N1CCN(CCCNc2cc(=O)n(C)c(=O)n2C)CC1
Activity [1]: 75%

O=C(CCCN1CCC(O)(c2ccc(Cl)cc2)CC1)c1ccc(F)cc1
Activity [1]: 62%

O=C(CN1CCC(n2nnc3ccccc32)CC1)N(C1CCCCC1)C1CCCCC1
solubility [16]: Insoluble
